Assay results as given in ChEMBL document CHEMBL1629494, “New amino acid esters of salicylanilides active against MDR-TB and other microbes” (Eur J Med Chem, 2010).

Tests used:
Format in all cases: functional
Candida tropicalis [1] = experiment: Antifungal activity against Candida tropicalis 156 after 48 hrs by broth microdilution method; settings: Candida tropicalis, 156, 48 h
Enterococcus sp. [2] = experiment: Antibacterial activity against Enterococcus sp. J14365/08 after 48 hrs by broth microdilution method; settings: J14365/08, 48 h
In short: (§1)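 Broth microdilution following […], with twofold compound dilutions in Mueller-Hinton bouillon. Incubated 24 and 48 h at 35 °C in the dark in a humid atmosphere. MIC (IC80) was taken as ≥80% growth reduction versus control, read visually and photometrically.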

Aspergillus fumigatus [3] = experiment: Antifungal activity against Aspergillus fumigatus 231 after 24 hrs by broth microdilution method; settings: Aspergillus fumigatus, 231, 24 h
Nakaseomyces glabratus [4] = experiment: Antifungal activity against Candida glabrata 20/I after 48 hrs by broth microdilution method
Staphylococcus aureus [5] = experiment: Antibacterial activity against Staphylococcus aureus CCM 4516/08 after 24 hrs by broth microdilution method; settings: CCM 4516/08, 24 h; in short: as §1
Mycobacterium avium [6] = experiment: Antimycobacterial activity against multidrug-resistant Mycobacterium avium 330/88 after 14 days by micromethod; settings: 330/88, 336 h
In short: (§2)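 Micromethod in Sula semisynthetic medium, with compounds added as DMSO solutions at 1000, 500, 250, 125, 62, 32, 16, 8, 4, 2, 1, 0.5, 0.25. Inoculum dilutions: H37Rv 10^-3; M. avium 330/88 10^-5; M. kansasii 235/80 10^-4; M. kansasii 6509/96 10^-5. Incubated at 37 °C, read at 14 and 21 days, and at 7 days for M. kansasii. MIC was the lowest concentration inhibiting growth.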

Lichtheimia corymbifera [7] = experiment: Antifungal activity against Absidia corymbifera 272 after 48 hrs by broth microdilution method; settings: Lichtheimia corymbifera, 272, 48 h
Escherichia coli [8] = experiment: Antibacterial activity against Escherichia coli CCM 4517 after 24 hrs by broth microdilution method; settings: CCM 4517, 24 h; in short: as §1
Aspergillus fumigatus [9] = experiment: Antifungal activity against Aspergillus fumigatus 231 after 48 hrs by broth microdilution method; settings: Aspergillus fumigatus, 231, 48 h
Candida albicans [10] = experiment: Antifungal activity against Candida albicans ATCC 44859 after 48 hrs by broth microdilution method; settings: ATCC 44859, 48 h
Mycobacterium kansasii [11] = experiment: Antimycobacterial activity against Mycobacterium kansasii 235/80 after 14 days by micromethod; settings: 235/80, 336 h; in short: as §2
Staphylococcus aureus [12] = experiment: Antibacterial activity against Staphylococcus aureus CCM 4516/08 after 48 hrs by broth microdilution method; settings: CCM 4516/08, 48 h; in short: as §1
Mycobacterium avium [13] = experiment: Antimycobacterial activity against multidrug-resistant Mycobacterium avium 330/88 after 21 days by micromethod; settings: 330/88, 504 h; in short: as §2
Klebsiella pneumoniae [14] = experiment: Antibacterial activity against Klebsiella pneumoniae D11750/08 after 24 hrs by broth microdilution method; settings: D11750/08, 24 h; in short: as §1
Mycobacterium kansasii [15] = experiment: Antimycobacterial activity against Mycobacterium kansasii 6509/96 after 21 days by micromethod; settings: 6509/96, 504 h; in short: as §2
[16] = tested on: Mycobacterium tuberculosis; experiment: Antimycobacterial activity against Mycobacterium tuberculosis H37Rv 331/88 after 14 days by micromethod; settings: H37Rv 331/88, 336 h; in short: as §2
Trichosporon beigelii [17] = experiment: Antifungal activity against Trichosporon beigelii 1188 after 48 hrs by broth microdilution method; settings: Trichosporon beigelii, 1188, 48 h
Mycobacterium kansasii [18] = experiment: Antimycobacterial activity against Mycobacterium kansasii
Lichtheimia corymbifera [19] = experiment: Antifungal activity against Absidia corymbifera 272 after 24 hrs by broth microdilution method; settings: Lichtheimia corymbifera, 272, 24 h
[20] = tested on: Mycobacterium tuberculosis; experiment: Antimycobacterial activity against Mycobacterium tuberculosis H37Rv 331/88 after 21 days by micromethod; settings: H37Rv 331/88, 504 h; in short: as §2
[21] = tested on: Mycobacterium tuberculosis; experiment: Antimycobacterial activity against drug-sensitive Mycobacterium tuberculosis
Nakaseomyces glabratus [22] = experiment: Antifungal activity against Candida glabrata 20/I after 24 hrs by broth microdilution method
Trichosporon beigelii [23] = experiment: Antifungal activity against Trichosporon beigelii 1188 after 24 hrs by broth microdilution method; settings: Trichosporon beigelii, 1188, 24 h
Candida tropicalis [24] = experiment: Antifungal activity against Candida tropicalis 156 after 24 hrs by broth microdilution method; settings: Candida tropicalis, 156, 24 h
Staphylococcus aureus [25] = experiment: Antibacterial activity against methicillin-resistant Staphylococcus aureus H5996/08 after 48 hrs by broth microdilution method; settings: H5996/08, 48 h; in short: as §1
Candida albicans [26] = experiment: Antifungal activity against Candida albicans ATCC 44859 after 24 hrs by broth microdilution method; settings: ATCC 44859, 24 h
[27] = tested on: Staphylococcus epidermidis; experiment: Antibacterial activity against Staphylococcus epidermidis H6966/08 after 24 hrs by broth microdilution method; settings: H6966/08, 24 h; in short: as §1
Enterococcus sp. [28] = experiment: Antibacterial activity against Enterococcus sp. J14365/08 after 24 hrs by broth microdilution method; settings: J14365/08, 24 h; in short: as §1
[29] = tested on: Staphylococcus epidermidis; experiment: Antibacterial activity against Staphylococcus epidermidis H6966/08 after 48 hrs by broth microdilution method; settings: H6966/08, 48 h; in short: as §1
Mycobacterium kansasii [30] = experiment: Antimycobacterial activity against Mycobacterium kansasii 235/80 after 7 days by micromethod; settings: 235/80, 168 h; in short: as §2
Pichia kudriavzevii [31] = experiment: Antifungal activity against Candida krusei E28 after 48 hrs by broth microdilution method; settings: E28, 48 h
Mycobacterium avium [32] = experiment: Antimycobacterial activity against Mycobacterium avium
Pichia kudriavzevii [33] = experiment: Antifungal activity against Candida krusei E28 after 24 hrs by broth microdilution method; settings: E28, 24 h
Escherichia coli [34] = experiment: Antibacterial activity against Escherichia coli CCM 4517 after 48 hrs by broth microdilution method; settings: CCM 4517, 48 h; in short: as §1
[35] = tested on: Trichophyton mentagrophytes; experiment: Antifungal activity against Trichophyton mentagrophytes after 48 hrs by broth microdilution method
Mycobacterium kansasii [36] = experiment: Antimycobacterial activity against Mycobacterium kansasii 6509/96 after 14 days by micromethod; settings: 6509/96, 336 h; in short: as §2
Mycobacterium kansasii [37] = experiment: Antimycobacterial activity against Mycobacterium kansasii 6509/96 after 7 days by micromethod; settings: 6509/96, 168 h; in short: as §2
[38] = tested on: Trichophyton mentagrophytes; experiment: Antifungal activity against Trichophyton mentagrophytes after 24 hrs by broth microdilution method
Staphylococcus aureus [39] = experiment: Antibacterial activity against methicillin-resistant Staphylococcus aureus H5996/08 after 24 hrs by broth microdilution method; settings: H5996/08, 24 h; in short: as §1
Mycobacterium kansasii [40] = experiment: Antimycobacterial activity against Mycobacterium kansasii 235/80 after 21 days by micromethod; settings: 235/80, 504 h; in short: as §2
Klebsiella pneumoniae [41] = experiment: Antibacterial activity against Klebsiella pneumoniae D11750/08 after 48 hrs by broth microdilution method; settings: D11750/08, 48 h; in short: as §1

Measured: MIC

CC(=O)N[C@@H](Cc1ccccc1)C(=O)Oc1ccc(Cl)cc1C(=O)Nc1ccc(Cl)cc1
125 µM: Aspergillus fumigatus [9] | [27] | Enterococcus sp. [28] | Staphylococcus aureus [39]
31.2 µM: Aspergillus fumigatus [3] | [38]
8 µM: Mycobacterium avium [6] | Mycobacterium kansasii [15]
3.9 µM: Trichosporon beigelii [17] | Lichtheimia corymbifera [19] | Trichosporon beigelii [23]
2 µM: Mycobacterium kansasii [37]
4 µM: Mycobacterium kansasii [11] | [16] | [20] | Mycobacterium kansasii [30] | Mycobacterium kansasii [36] | Mycobacterium kansasii [40]
15.6 µM: Lichtheimia corymbifera [7]
62.5 µM: Staphylococcus aureus [5] | [35]
16 µM: Mycobacterium avium [13]
1 µM: Mycobacterium kansasii [18] | [21] | Mycobacterium avium [32]
> 125 µM: all other assays above

CC(=O)N[C@@H](Cc1ccccc1)C(=O)Oc1cc(Cl)ccc1C(=O)Nc1ccc(Cl)cc1
1.95 µM: Staphylococcus aureus [5] | [27] | Staphylococcus aureus [39]
125 µM: Klebsiella pneumoniae [41]
4 µM: Mycobacterium kansasii [11] | [16] | [20] | Mycobacterium kansasii [30] | Mycobacterium kansasii [37] | Mycobacterium kansasii [40]
7.81 µM: Lichtheimia corymbifera [7] | Lichtheimia corymbifera [19]
15.6 µM: Staphylococcus aureus [12] | Trichosporon beigelii [23] | [38]
3.9 µM: Enterococcus sp. [28]
16 µM: Mycobacterium avium [13] | Mycobacterium kansasii [15]
62.5 µM: Klebsiella pneumoniae [14] | Trichosporon beigelii [17]
8 µM: Mycobacterium avium [6] | Mycobacterium kansasii [36]
31.2 µM: Escherichia coli [8] | Staphylococcus aureus [25] | Candida albicans [26] | [29] | Pichia kudriavzevii [33] | [35]
1 µM: Mycobacterium kansasii [18] | [21] | Mycobacterium avium [32]
> 125 µM: all other assays above
